This is a sample that favours compounds with a hit; in the whole collection about 11% have one here.
L major viab: reduces viability of Leishmania major promastigotes; resazurin fluorescence viability; inhibition, % at 10 µM; hit rate 9% among 200,000;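 note: promastigotes grown with compound for 44 hours at 28 °C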
WT yeast gro inh: growth inhibition of WT yeast, mitochondrial fusion screen; mitochondrial fusion phenotypic screen, WT strain; inhibition, % at 10 µM; hit rate 2.1% among 190,000; AID 1362; in the data active = inhibition above about 58%; tested in S. cerevisiae
G6PDH counter: L. mesenteroides G6PDH inhibition counter-screen. Purified L. mesenteroides G6PDH, diaphorase/resazurin coupled fluorescence, 45 min. inhibition, % at 5 µM. hit rate 0.12% among 200,000. AID 1020
Diaph act CS: counter-screen for diaphorase-based assays: diaphorase activators and chemical reducers; Diaphorase/resazurin coupled assay, resorufin fluorescence, 16 min; hits give high values; 1 = vehicle wells, 0 = NADH-free wells; activation factor at 20 µM; hit rate 0.005% among 190,000; AID 1229;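 active = diaphorase activity raised at least twofold by the compound at 20 µM; inactive = activation factor below 2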
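Material: bacterial diaphorase enzyme (C. kluyveri); amount: enzyme 0.07 U/mL final; reagent: NADH substrate 0.114 mM plus resazurin dye 0.1 mM, final; doses: single compound dose of 20 µM, 1% DMSO final; timing: 16 min enzyme reaction, ambient temperature; measured by: fluorescence of resorufin, 544 nm excitation, 590 nm emission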
Diaphorase inh: counter-screen for diaphorase-based assays: diaphorase inhibitors and chemical oxidizers. diaphorase resazurin-to-resorufin fluorescence, NADH, 16 min; bacterial (C. kluyveri) enzyme, not human. inhibition, % at 20 µM. AID 1217. hit rate 0.69% among 190,000;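 active = primary screen inhibition at 20 µM above a set limit, cut at about 50% in these data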;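 note: plate controls were DMSO with full reaction for no effect and wells lacking NADH for full effect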
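Benchmarks: positive control wells lacking NADH, neutral wells with DMSO only. System: bacterial diaphorase enzyme (C. kluyveri). Input: 0.14 U/mL diaphorase, enzyme working solution. Detection: resorufin fluorescence, excitation 544 nm, emission 590 nm. Times: 16-min room-temperature incubation before reading.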
Starred values were filed as active, the others as inactive; . = no result given. Cut-off read from the data, not from the text of the source, unless noted: active = inhibition above about 50%; inactive = the rest.

SMILES	L major viab	WT yeast gro inh	G6PDH counter	Diaph act CS	Diaphorase inh
N#C/C(=C\c1ccccc1[N+](=O)[O-])C(=O)NC1CCCCC1	100*	58*	13	1	2
O=C1NCCc2c1[nH]c1c(Cl)ccc(Cl)c21	5	89*	1	0.9	11
OCCC1CN(Cc2c(F)cccc2Cl)CCN1C1CCCCC1 (centres undefined)	53*	-2	5	1	-1
c1ccc(C(c2nnnn2C2CCCC2)N2CCN(c3ccccc3)CC2)cc1 (centres undefined)	14	42	1	1	-4
Cc1onc(-c2ccccc2Cl)c1C(=O)N/N=C(\N)COc1ccc(Cl)cc1	84*	-14	0	0.9	10
CN1CCc2cc3c(c4c2[C@H]1[C@H](O)c1ccccc1-4)OCO3	96*	34	58*	0.5	50
CCN(CC)S(=O)(=O)c1cccc(-c2n[nH]c(=S)n2/N=C/c2ccc(OC(F)F)cc2)c1	-4	51	-24	0.5	53*
CCOC(=S)N/C(=N\S(=O)(=O)c1ccc(C)cc1)c1ccccc1	-9	-10	-16	0.9	8
CC1(C)CC(=O)C2=C(C1)OC(N)=C(C#N)C2c1cc2c(cc1[N+](=O)[O-])OCO2 (centres undefined)	65*	-25	-4	0.7	30
O=C(OCc1ccccc1)C1=NNC2C(=O)N(Cc3ccccc3)C(=O)C12 (centres undefined)	-5	13	19	1.1	-10
Clc1cccc2c1Sc1ccccc1CC2N1CCNCC1 (centres undefined)	100*	84	7	1.1	-15
COc1ccc(-c2csc3[nH]c(=S)n(-c4ccccc4)c(=O)c23)cc1OC	-4	-3	2	0.6	45
NC(=O)CCN1CCN(CCOC2Cc3cc(Cl)ccc3Sc3ccccc32)CC1 (centres undefined)	91*	39	-1	0.9	7
O=C(COc1ccc2ccc(=O)oc2c1)N1CCc2ccccc21	5	-11	-1	1	-4
COc1ccc(Nc2nc(N3CCCCC3)nc3ccccc23)c(OC)c1	97*	42	13	0.9	8
O=C(CCCc1ccccc1)NCc1ccc(F)cc1	32	-7	-1	1	2
COc1ccc2[nH]cc(CCNC(=O)C3CCCO3)c2c1 (centres undefined)	-2	-15	9	0.9	11
Clc1ccc(-c2cc3ccccc3nc2N2CCCC2)cc1	-2	70*	-10	0.9	13
CC1(C)CC(=O)c2cnc3c(C#N)cnn3c2C1	-10	-2	10	0.9	9
COc1ccc(NC(=S)N2CCCC(c3nc4ccc(C)cc4[nH]3)C2)cc1 (centres undefined)	94*	-18	-1	0.8	17
O=C(CSc1ccc(-c2ccccn2)nn1)N1CCCC1	-2	3	10	1.1	-5
Cc1cc(-n2c(C)cc(C(=O)CCl)c2C)no1	101*	-24	-1	0.9	14
CCN1CCN(c2ccc(NC(=O)c3ccc4c(c3)[nH]c(=O)n4Cc3ccc(OC)cc3)cc2)CC1	-6	-14	9	1	-4
COCCNC(=O)C(c1cccnc1)N(Cc1ccccc1)C(=O)Cn1nnc2ccccc21 (centres undefined)	-4	15	5	1	0
CC1=C(C(=O)Nc2ccccc2)C(c2ccncc2)C(C#N)=C(SCC(=O)NC(C)C)N1 (centres undefined)	89*	-7	7	1	5
SMILES	L major viab	WT yeast gro inh	G6PDH counter	Diaph act CS	Diaphorase inh
O=C(/C=C/c1ccc(Cl)cc1Cl)Nc1ccc(CN2CCOCC2)cc1	70*	44	-26	0.8	16
O=C(/C=C/c1cccc(Cl)c1)Nc1ccncc1	61*	6	-3	0.9	10
Oc1c(I)cc(I)c2cccnc12	-3	17	23	0.8	24
COCCn1nnnc1C(C(C)C)N(Cc1cccnc1)Cc1ccccc1Cl (centres undefined)	66*	4	-1	0.8	15
COc1ccc(-n2c(-c3ccc(Br)cc3)c[n+]3c2SC(C)C3)cc1 (centres undefined)	100*	15	-1	1	0
O=C(NC(=S)N1CCCc2ccccc21)c1ccc(Cl)cc1	64*	48	21	0.7	27
CC(C)C(OC(=O)c1oc2ccccc2c1CSC1CCCCC1)C(=O)NC(N)=O (centres undefined)	-14	-3	5	1	-5
COc1cc(C=C2C(=O)OC(c3ccccc3)OC2=O)cc(Br)c1O (centres undefined)	4	16	10	0.9	5
O=c1oc2ccccc2c(O)c1/C=N/c1ncccn1	.	.	10	0.9	8
O=C(CSc1ccc2nnc(-c3ccc(Cl)cc3)n2n1)N1CCc2ccccc21	2	-4	-41	0.9	13
CC(C)Oc1ccccc1C1CC(=O)Nc2c1c(=O)n(C)c(=O)n2C (centres undefined)	3	0	7	1	1
COc1ccc(C(=O)N2CCCC(CCC(=O)NCc3ccc(F)c(F)c3)C2)o1 (centres undefined)	-7	-4	1	1	1
Nc1ccc(-c2nc3ccc(N)cc3[nH]2)cc1	11	21	5	0.9	11
CCNc1nc(NCC)nc(N2CC(=O)N(CC(=O)OCC)C2=N)n1	-4	.	.	.	.
Cc1ccc(N=c2c([N+](=O)[O-])nn(-c3ccc(Cl)cc3)n2O)cc1C	27	52	0	1	-1
Cc1cc(OCC(O)CN)ccc1Cl (centres undefined)	92*	-6	0	1.1	-14
CC1CCCCN1CC(=O)Nc1sc2c(c1C#N)CCC2 (centres undefined)	4	-5	6	0.7	26
Cc1ccc(S(=O)(=O)c2cnc3cc(C)nn3c2N)cc1	-21	-21	11	1	4
O=C(Nc1cccc(Cl)c1)Nc1ccc(Br)cc1F	68*	27	-6	0.8	17
COc1ccccc1NC(=O)c1cccc(NC(=O)c2ccco2)c1	88*	74*	-8	0.9	8
O=C(CSc1cnc2ccccc2n1)c1ccc(F)cc1	-1	6	16	0.9	9
CCOc1ccc(-c2nc3n(c(=O)c2C#N)CCCS3)cc1	2	-7	10	1	4
CCCn1c(CN2CCN(C)CC2)nc2ccccc21	-3	0	8	1	-2

Screening data deposited in PubChem BioAssay by several laboratories.
